In experiment [1] the target is T1, Bone morphogenetic protein receptor type-1B (Homo sapiens, UniProt O00238). In words: Inhibition of BMPR1B at 10 uM after 1 hr by competitive binding assay. An outline of the steps:
(§1)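 Single-dose competitive binding at 10 μM against immobilized ATP-site ligands (DiscoveRx): phage-tagged or HEK-293-expressed DNA-tagged kinase with ligand-loaded streptavidin magnetic beads in 20% SeaBlock, 0.17× PBS, 0.05% Tween 20, 6 mM DTT, 1 h room temperature with shaking. Beads washed, eluted with 0.5 μM free ligand for 30 min; bound kinase quantified by qPCR as % binding inhibition.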

In experiment [2] the target is Myosin light chain kinase (Homo sapiens) (UniProt Q32MK0). In words: Inhibition of MYLK3 at 10 uM after 1 hr by competitive binding assay. A digest of the protocol:
as §1

The target of experiment [3] is Serine/threonine-protein kinase DCLK1 (Homo sapiens) (UniProt O15075). In words: Inhibition of DCLK1 at 10 uM after 1 hr by competitive binding assay. A digest of the protocol: as §1
The target in experiment [4] is NT-3 growth factor receptor (Homo sapiens) (UniProt Q16288). In words: Inhibition of NTRK3 at 10 uM after 1 hr by competitive binding assay. An outline of the steps: as §1
Experiment [5] addresses Myosin light chain kinase family member 4 (Homo sapiens) (UniProt Q86YV6). In words: Inhibition of MYLK4 at 10 uM after 1 hr by competitive binding assay. An outline of the steps:
as §1

Experiment [6] deals with Protein kinase C epsilon type (Homo sapiens) (UniProt Q02156). In words: Inhibition of PRKCE at 10 uM after 1 hr by competitive binding assay. A digest of the protocol: as §1
The target in experiment [7] is Mitogen-activated protein kinase 11 (Homo sapiens) (UniProt Q15759). In words: Inhibition of MAPK11 at 10 uM after 1 hr by competitive binding assay. A digest of the protocol:
as §1

In experiment [8] the target is MAP kinase-interacting serine/threonine-protein kinase 2 (Homo sapiens) (UniProt Q9HBH9). In words: Inhibition of MKNK2 at 10 uM after 1 hr by competitive binding assay. A digest of the protocol: as §1
In experiment [9] the target is Tyrosine-protein kinase Tec (Homo sapiens) (UniProt P42680). In words: Inhibition of TEC at 10 uM after 1 hr by competitive binding assay. An outline of the steps: as §1
Experiment [10] has as its target Receptor tyrosine-protein kinase erbB-2 (Homo sapiens) (UniProt P04626). In words: Inhibition of ErbB2 at 10 uM after 1 hr by competitive binding assay. A digest of the protocol:
as §1

Experiment [11] deals with Receptor-type tyrosine-protein kinase FLT3 (Homo sapiens) (UniProt P36888). In words: Inhibition of FLT-3 kinase at 10 uM after 1 hr by competitive binding assay. An outline of the steps: as §1
Experiment [12] concerns the target Serine/threonine-protein kinase Nek2 (Homo sapiens) (UniProt P51955). In words: Inhibition of NEK2 at 10 uM after 1 hr by competitive binding assay. A digest of the protocol: as §1
Experiment [13] has as its target Tyrosine-protein kinase Blk (Homo sapiens) (UniProt P51451). In words: Inhibition of Blk at 10 uM after 1 hr by competitive binding assay. A digest of the protocol: as §1
The target of experiment [14] is Epidermal growth factor receptor (Homo sapiens) (UniProt P00533). In words: Inhibition of EGFR at 10 uM after 1 hr by competitive binding assay. An outline of the steps: as §1
For experiment [15], the target named is Tyrosine-protein kinase ABL1 (Homo sapiens) (UniProt P00519). In words: Inhibition of ABL1 at 10 uM after 1 hr by competitive binding assay. A digest of the protocol:
as §1

In experiment [16] the target is Homeodomain-interacting protein kinase 1 (Homo sapiens) (UniProt Q86Z02). In words: Inhibition of HIPK1 at 10 uM after 1 hr by competitive binding assay. A digest of the protocol:
as §1

The target in experiment [17] is T1, Bone morphogenetic protein receptor type-1B. In words: Binding affinity to BMPR1B by multi dose competitive binding assay.
Experiment [18] relates to L1210. In words: Antiproliferative activity against mouse L1210 cells after 48 hrs. The experiment is classed as functional, cell-based. The following applies: L1210, 48 h. A digest of the protocol: (§2)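 Cells in growth medium grown with variable compound concentrations at 37 °C in humidified CO2-controlled atmosphere; incubation 48 h for L1210 and FM3A, 72 h for CEM, 96 h for HeLa. Cell number counted by Coulter counter; IC50 = concentration inhibiting proliferation by 50%.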

In experiment [19] the test system is FM3A. In words: Antiproliferative activity against mouse FM3A cells after 48 hrs. The experiment is classed as functional, cell-based. An outline of the steps:
as §2

In experiment [20] the test system is CCRF-CEM. In words: Antiproliferative activity against human CEM cells after 72 hrs. The experiment is classed as cell-based. A digest of the protocol:
as §2

Experiment [21] has as its system HeLa. In words: Antiproliferative activity against human HeLa cells after 96 hrs. The experiment is classed as functional, cell-based. A digest of the protocol: as §2
Experiment [22] deals with T1, Bone morphogenetic protein receptor type-1B. In words: Binding affinity to BMPR1B at >30 uM by multi dose competitive binding assay.
The nature of experiment [23]: Antiproliferative activity against human NCI60 cells. The experiment is classed as functional, cell-based.

Converted amounts (≈) assume the structure as drawn. The source made the active and inactive calls. The calls are words filed in the database; no cut-off is given here.

T1 sequence (O00238 whole entry): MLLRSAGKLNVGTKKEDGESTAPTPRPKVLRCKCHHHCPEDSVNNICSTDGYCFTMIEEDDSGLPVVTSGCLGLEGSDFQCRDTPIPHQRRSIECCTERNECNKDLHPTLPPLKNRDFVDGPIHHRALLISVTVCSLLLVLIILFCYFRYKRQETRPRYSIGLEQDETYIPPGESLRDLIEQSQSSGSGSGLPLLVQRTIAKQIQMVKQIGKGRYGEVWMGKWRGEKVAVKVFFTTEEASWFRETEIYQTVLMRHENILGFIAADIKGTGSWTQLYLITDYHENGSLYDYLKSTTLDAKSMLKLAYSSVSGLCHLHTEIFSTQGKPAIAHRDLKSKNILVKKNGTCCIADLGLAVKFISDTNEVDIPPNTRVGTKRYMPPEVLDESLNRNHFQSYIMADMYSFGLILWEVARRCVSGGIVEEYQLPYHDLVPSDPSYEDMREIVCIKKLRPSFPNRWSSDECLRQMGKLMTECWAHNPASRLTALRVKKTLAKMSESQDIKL
Chain of Tyrosine-protein kinase ABL1 (Homo sapiens) (P00519 whole entry): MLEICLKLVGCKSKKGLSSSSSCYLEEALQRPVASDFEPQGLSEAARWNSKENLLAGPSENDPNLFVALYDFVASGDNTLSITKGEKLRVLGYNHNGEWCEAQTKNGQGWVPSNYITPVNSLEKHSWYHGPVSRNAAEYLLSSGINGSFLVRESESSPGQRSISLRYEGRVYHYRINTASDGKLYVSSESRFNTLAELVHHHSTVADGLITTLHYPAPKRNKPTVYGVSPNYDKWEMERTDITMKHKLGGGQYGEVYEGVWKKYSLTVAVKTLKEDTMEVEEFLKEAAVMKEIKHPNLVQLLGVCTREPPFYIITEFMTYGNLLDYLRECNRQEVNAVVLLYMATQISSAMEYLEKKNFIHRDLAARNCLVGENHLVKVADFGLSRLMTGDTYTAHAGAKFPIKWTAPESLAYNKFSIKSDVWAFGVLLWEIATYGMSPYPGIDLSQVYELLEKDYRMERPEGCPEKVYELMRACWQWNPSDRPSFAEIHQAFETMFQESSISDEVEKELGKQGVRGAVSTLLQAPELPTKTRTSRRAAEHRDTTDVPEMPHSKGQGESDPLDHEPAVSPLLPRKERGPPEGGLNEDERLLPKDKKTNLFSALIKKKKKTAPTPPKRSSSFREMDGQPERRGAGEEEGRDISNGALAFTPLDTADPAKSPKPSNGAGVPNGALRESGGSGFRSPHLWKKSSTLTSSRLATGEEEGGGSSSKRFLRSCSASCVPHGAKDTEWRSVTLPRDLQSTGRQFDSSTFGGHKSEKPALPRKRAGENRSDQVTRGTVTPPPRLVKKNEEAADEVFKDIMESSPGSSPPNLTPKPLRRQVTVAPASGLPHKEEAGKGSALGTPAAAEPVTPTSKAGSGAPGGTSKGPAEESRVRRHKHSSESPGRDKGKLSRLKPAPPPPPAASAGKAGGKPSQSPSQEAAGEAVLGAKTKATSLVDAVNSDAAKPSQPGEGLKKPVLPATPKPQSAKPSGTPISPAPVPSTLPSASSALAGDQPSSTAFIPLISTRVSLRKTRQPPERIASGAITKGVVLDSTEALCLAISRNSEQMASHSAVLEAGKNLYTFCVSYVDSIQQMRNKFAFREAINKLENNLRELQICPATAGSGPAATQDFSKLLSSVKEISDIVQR
Chain of Tyrosine-protein kinase Tec (Homo sapiens) (P42680 whole entry): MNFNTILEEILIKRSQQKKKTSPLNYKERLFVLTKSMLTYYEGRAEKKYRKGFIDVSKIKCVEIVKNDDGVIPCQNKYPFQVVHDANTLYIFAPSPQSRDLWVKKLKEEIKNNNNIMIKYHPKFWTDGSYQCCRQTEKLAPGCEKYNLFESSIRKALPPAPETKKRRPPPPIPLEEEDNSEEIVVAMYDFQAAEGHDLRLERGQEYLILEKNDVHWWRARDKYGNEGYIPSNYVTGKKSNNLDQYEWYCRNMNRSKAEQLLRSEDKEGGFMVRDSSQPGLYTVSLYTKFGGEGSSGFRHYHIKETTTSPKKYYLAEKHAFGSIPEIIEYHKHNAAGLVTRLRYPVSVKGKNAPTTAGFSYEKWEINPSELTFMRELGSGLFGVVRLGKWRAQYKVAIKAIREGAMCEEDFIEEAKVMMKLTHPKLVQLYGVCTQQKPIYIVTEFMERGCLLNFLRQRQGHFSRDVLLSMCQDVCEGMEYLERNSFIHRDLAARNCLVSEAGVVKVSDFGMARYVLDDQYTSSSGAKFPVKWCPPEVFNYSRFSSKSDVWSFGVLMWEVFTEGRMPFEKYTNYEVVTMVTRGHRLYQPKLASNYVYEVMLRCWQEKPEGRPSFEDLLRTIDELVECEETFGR
Chain of Epidermal growth factor receptor (Homo sapiens) (P00533 whole entry): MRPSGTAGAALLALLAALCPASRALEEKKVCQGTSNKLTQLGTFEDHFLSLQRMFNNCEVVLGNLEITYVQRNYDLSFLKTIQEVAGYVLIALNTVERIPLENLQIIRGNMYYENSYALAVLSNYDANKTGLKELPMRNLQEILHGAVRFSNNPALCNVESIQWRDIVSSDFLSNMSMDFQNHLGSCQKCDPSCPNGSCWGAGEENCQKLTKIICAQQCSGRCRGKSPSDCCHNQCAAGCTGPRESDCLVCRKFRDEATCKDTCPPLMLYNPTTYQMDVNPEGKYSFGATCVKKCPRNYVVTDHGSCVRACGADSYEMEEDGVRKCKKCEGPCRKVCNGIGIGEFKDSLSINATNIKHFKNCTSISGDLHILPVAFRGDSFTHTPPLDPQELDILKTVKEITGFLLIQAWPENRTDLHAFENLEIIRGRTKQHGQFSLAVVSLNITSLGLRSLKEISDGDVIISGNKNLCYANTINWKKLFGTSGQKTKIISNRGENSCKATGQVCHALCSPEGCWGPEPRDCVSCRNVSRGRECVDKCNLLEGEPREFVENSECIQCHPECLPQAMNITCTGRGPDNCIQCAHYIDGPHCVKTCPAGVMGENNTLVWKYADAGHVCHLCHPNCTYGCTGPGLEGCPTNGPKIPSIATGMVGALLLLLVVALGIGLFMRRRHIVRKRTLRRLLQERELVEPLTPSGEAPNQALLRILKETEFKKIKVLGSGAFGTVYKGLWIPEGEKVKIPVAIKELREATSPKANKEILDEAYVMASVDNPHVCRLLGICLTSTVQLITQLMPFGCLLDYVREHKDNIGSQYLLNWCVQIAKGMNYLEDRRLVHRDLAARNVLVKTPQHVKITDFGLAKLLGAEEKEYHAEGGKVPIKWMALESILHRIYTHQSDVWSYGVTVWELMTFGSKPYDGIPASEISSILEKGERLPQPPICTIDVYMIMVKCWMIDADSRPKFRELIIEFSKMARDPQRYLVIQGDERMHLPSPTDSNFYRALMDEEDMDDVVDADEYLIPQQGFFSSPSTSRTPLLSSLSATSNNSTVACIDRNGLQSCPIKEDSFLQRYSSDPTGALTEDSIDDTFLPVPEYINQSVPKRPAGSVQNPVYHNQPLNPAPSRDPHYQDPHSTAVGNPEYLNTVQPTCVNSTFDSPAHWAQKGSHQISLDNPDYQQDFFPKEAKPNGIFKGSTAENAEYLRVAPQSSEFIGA
Chain of NT-3 growth factor receptor (Homo sapiens) (Q16288 32-839 limits assumed): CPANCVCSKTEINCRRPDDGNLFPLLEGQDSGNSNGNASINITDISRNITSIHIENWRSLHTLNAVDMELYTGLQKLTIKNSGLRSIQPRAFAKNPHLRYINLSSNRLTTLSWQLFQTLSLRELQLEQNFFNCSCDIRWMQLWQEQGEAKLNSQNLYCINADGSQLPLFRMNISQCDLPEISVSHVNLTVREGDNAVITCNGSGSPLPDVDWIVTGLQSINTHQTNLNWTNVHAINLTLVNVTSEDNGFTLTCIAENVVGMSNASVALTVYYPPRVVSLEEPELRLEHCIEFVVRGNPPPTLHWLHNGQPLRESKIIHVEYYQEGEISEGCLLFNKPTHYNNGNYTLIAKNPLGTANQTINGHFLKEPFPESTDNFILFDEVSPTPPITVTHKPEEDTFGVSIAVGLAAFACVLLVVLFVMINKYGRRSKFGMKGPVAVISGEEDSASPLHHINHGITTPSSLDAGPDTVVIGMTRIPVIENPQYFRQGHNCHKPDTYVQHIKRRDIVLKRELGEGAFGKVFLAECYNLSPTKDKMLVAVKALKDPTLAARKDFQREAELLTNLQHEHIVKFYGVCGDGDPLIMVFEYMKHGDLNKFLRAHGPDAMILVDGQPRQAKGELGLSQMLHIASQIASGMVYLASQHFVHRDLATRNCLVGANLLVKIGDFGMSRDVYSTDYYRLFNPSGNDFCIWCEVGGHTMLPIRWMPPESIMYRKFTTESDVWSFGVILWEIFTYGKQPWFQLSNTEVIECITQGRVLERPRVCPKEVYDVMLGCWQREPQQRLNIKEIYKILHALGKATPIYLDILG
Chain of Myosin light chain kinase family member 4 (Homo sapiens) (Q86YV6 whole entry): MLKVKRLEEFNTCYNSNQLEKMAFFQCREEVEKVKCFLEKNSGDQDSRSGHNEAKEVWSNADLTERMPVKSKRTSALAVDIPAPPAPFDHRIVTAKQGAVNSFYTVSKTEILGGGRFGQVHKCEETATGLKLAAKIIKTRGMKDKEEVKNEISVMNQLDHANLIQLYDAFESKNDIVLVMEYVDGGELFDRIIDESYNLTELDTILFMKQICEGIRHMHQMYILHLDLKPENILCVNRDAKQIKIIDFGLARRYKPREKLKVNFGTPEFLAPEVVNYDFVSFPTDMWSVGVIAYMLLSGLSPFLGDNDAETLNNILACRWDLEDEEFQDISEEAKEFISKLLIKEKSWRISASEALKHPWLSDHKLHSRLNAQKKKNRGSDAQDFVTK
Chain of Mitogen-activated protein kinase 11 (Homo sapiens) (Q15759 whole entry): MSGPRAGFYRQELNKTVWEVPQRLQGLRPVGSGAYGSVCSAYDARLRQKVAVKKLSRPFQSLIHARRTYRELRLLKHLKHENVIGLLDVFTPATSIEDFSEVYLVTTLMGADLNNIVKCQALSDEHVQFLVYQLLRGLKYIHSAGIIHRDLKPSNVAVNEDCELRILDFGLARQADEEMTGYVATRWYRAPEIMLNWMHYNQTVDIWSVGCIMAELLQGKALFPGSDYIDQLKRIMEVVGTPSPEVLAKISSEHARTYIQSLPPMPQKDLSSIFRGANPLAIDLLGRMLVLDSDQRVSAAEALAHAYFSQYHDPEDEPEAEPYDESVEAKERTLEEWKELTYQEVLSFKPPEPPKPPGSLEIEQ

For `CNC(=O)NC[C@H]1O[C@@H](n2cnc3c(NC(=O)Nc4ccccc4)ncnc32)[C@H](O)[C@@H]1O`, the inhibition in experiment [1] was 45%; in experiment [2], 43%; in [3], 41%; in experiment [4], 40%; in [5], 38%; in [6] it was 38%. Besides, the inhibition in experiment [7] was 37%; in experiment [8], 37%; in [9] it was 37%; in experiment [10], 35%; in [11] it was 33%; in [12] it was 33%. In addition, the inhibition in experiment [13] was 32%; in [14], 31%; in experiment [15], 30%; in experiment [16], 30%. Besides, the dissociation constant (Kd) in experiment [17] was 11.5 µM.
In the case of `CNC(=O)NC[C@H]1O[C@@H](n2cnc3c(NC(=O)Nc4ccccc4)ncnc32)[C@H](O[Si](C)(C)C(C)(C)C)[C@@H]1O[Si](C)(C)C(C)(C)C`, the IC50 in experiment [18] is 3.8 µg/mL (≈ 5.66 µM); in experiment [19], 5.9 µg/mL (≈ 8.79 µM); in experiment [20], 8.3 µg/mL (≈ 12.4 µM); in experiment [21], 3.2 µg/mL (≈ 4.77 µM); in experiment [23] it was under 10 µM. In addition, the result in experiment [22] was inactive.

The values are drawn from ChEMBL document CHEMBL1933013, “Synthesis, SAR, and preliminary mechanistic evaluation of novel antiproliferative N⁶,5'-bis-ureido- and 5'-carbamoyl-N⁶-ureidoadenosine derivatives” (Bioorg Med Chem, 2012).
